The values below come from ChEMBL document CHEMBL5154934, “Structure-Guided Design of Potent Spirocyclic Inhibitors of Severe Acute Respiratory Syndrome Coronavirus-2 3C-like Protease” (J Med Chem, 2022).

Structures are written as SMILES. Activity calls are given as the source filed them. No cut-off for these calls is given here.

Data set [1] in a line: Cytotoxicity against african green monkey Vero E6 cells. The class given is toxicity, cell-based, Vero C1008. The note with it: chlorocebus sabaeus.
Data set [2] has as its target Replicase polyprotein 1ab (Severe acute respiratory syndrome coronavirus 2, UniProt P0DTD1). In words: Inhibition of N-terminal His6-tagged SARS-CoV2 Wuhan-Hu-1 3C-like protease […] expressed in Escherichia coli BL21 (DE3) cells using FAM-SAVLQ/SG-QXL520 as substrate by FRET enzyme assay. The gist of the method:
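Enzyme was full-length codon-optimized N-terminal His6 protease from pET-28a. It was preincubated with serial inhibitor dilutions, or DMSO, for 1 h at 37°C in 20 mM HEPES pH 8 with 200 mM NaCl, 0.4 mM EDTA, 60% glycerol and 6 mM DTT. FAM-SAVLQ/SG-QXL520 was then added and fluorescence (ex 480/em 520 nm) read after 1 h. Readings were background-subtracted. IC50 came from a variable-slope fit, mean ± SD of ≥3 replicates.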

Data set [3] can be described thus: Inhibition of MERS-CoV 3C-like protease incubated for 30 mins by FRET enzyme assay. The arrangement: species or system Middle East respiratory syndrome-related coronavirus.
Data set [4] relates to SARS-CoV-2. In words: Antiviral activity against SARS-CoV-2 3C-like measured after 24 hrs. The format is functional, organism-based. The note with it: Severe acute respiratory syndrome coronavirus 2, 24 h.
Data set [5] has as its system SARS-CoV-2. In words: Antiviral activity against N-terminal His6-tagged SARS-CoV-2 3C-like protease […] HEK293T cells measured after 24 hrs by cell based replicon assay. The format is functional, organism-based. The conditions noted are these: Severe acute respiratory syndrome coronavirus 2.
Data set [6] in a line: Safety index, ratio of CC50 for cytotoxicity against Vero E6 cells to EC50 for antiviral activity against SARS-CoV-2 Wuhan-Hu-1. The format is toxicity, cell-based, Vero C1008. The conditions noted are these: monkey, read-out: Ratio CC50/EC50.

`CC(C)C[C@H](NC(=O)OC1CC2(C1)CN(C(=O)Cc1ccccc1)C2)C(=O)N[C@@H](C[C@H]1CCNC1=O)C(=O)C(O)S(=O)(=O)O` (stereo partly specified) came in with a CC50 in data set [1] of over 100000 nM.

For the compound `CC(C)C[C@H](NC(=O)OC1CC2(C1)CN(C(=O)C(C)C)C2)C(=O)N[C@H](C=O)C[C@H]1CCNC1=O`, the values for the IC50 in data set [2] and in data set [3] were 1150 nM and 350 nM, respectively. The CC50 in data set [1] is over 100000 nM.

As to `CC(C)C[C@H](NC(=O)OC1CC2(CCN(C(=O)C(C)C)CC2)C1)C(=O)N[C@@H](C[C@H]1CCNC1=O)C(=O)C(O)S(=O)(=O)O` (stereo partly specified), in data set [1], the CC50 was over 100000 nM.

`[2H]C([2H])(OC(=O)N[C@@H](CC(C)C)C(=O)N[C@@H](C[C@H]1CCNC1=O)C(=O)C(O)S(=O)(=O)[O-])C1CN(C(=O)OC(C)(C)C)C1.[Na+]` (stereo partly specified): the CC50 in data set [1] is over 100000 nM.

In data set [1], `CC(C)C[C@H](NC(=O)OCC1CN(C(=O)Cc2ccccc2)C1)C(=O)N[C@@H](C[C@H]1CCNC1=O)C(=O)C(O)S(=O)(=O)O` (stereo partly specified) yielded a CC50 of over 100000 nM.

On to `CC(C)C[C@H](NC(=O)OC1CC2(C1)CN(C(=O)Cc1ccccc1)C2)C(=O)N[C@H](C=O)C[C@H]1CCNC1=O`, for which the IC50 worked out at 260 nM in data set [2] and 210 nM in data set [3]. Further, in data set [1], the CC50 is over 100000 nM.

Consider `CC(C)C[C@H](NC(=O)OC1(C)CN(C(=O)OC(C)(C)C)C1)C(=O)N[C@@H](C[C@H]1CCNC1=O)C(=O)C(O)S(=O)(=O)O` (stereo partly specified), for which the CC50 in data set [1] was over 100000 nM.

`CC(C)C[C@H](NC(=O)OC1CCC2(C1)CN(C(=O)OC(C)(C)C)C2)C(=O)N[C@@H](C[C@H]1CCNC1=O)C(=O)C(O)S(=O)(=O)O` (stereo partly specified) showed a CC50 in data set [1] of over 100000 nM.

`CC(C)C[C@H](NC(=O)OC1CC2(C1)CN(S(C)(=O)=O)C2)C(=O)N[C@@H](C[C@H]1CCNC1=O)C(=O)C(O)S(=O)(=O)O` (stereo partly specified) gave a CC50 in data set [1] of over 100000 nM.

In turn, `CC(C)C[C@H](NC(=O)OC1CN(C(=O)OC(C)(C)C)C1)C(=O)N[C@@H](C[C@H]1CCNC1=O)C(=O)C(O)S(=O)(=O)O` (stereo partly specified) gave a CC50 in data set [1] of over 100000 nM.

Consider `CC(C)C[C@H](NC(=O)OC1CCC2(C1)CN(C(=O)OC(C)(C)C)C2)C(=O)N[C@H](C=O)C[C@H]1CCNC1=O` (stereo partly specified), for which the results for the IC50 in data set [2] and in data set [3] were 1250 nM and 1010 nM, respectively. This compound registered a CC50 in data set [1] of over 100000 nM.

`CC(C)C[C@H](NC(=O)OCC1CN(S(C)(=O)=O)C1)C(=O)N[C@@H](C[C@H]1CCNC1=O)C(=O)C(O)S(=O)(=O)O` (stereo partly specified) registered a CC50 in data set [1] of over 100000 nM.

Take `CC(C)C[C@H](NC(=O)OCC1CN(C(=O)C2CC3CCC2C3)C1)C(=O)N[C@@H](C[C@H]1CCNC1=O)C(=O)C(O)S(=O)(=O)O` (stereo partly specified): the CC50 in data set [1] is over 100000 nM.

For the compound `CC(C)C[C@H](NC(=O)OC1CC2(CCN(C(=O)C(C)C)CC2)C1)C(=O)N[C@H](C=O)C[C@H]1CCNC1=O`, the IC50 in data set [2] worked out at 380 nM; in data set [3], 650 nM. Besides, the CC50 in data set [1] was over 100000 nM.

In the case of `[2H]C([2H])(OC(=O)N[C@@H](CC(C)C)C(=O)N[C@H](C=O)C[C@H]1CCNC1=O)C1CN(C(=O)OC(C)(C)C)C1`, the IC50 in data set [2] was found to be 330 nM; in data set [3] it was 350 nM. This compound also had a CC50 in data set [1] of over 100000 nM.

In the data set on SARS-CoV-2 [4], `CC(C)C[C@H](NC(=O)OC1CC2(CCN(C(=O)OC(C)(C)C)CC2)C1)C(=O)N[C@H](C=O)C[C@H]1CCNC1=O` showed an EC50 of 90 nM. Moreover, in the data set on SARS-CoV-2 [5], the outcome was Active. For the same compound, the selectivity ratio in data set [6] is 1250. Moreover, the IC50 turned out to be 360 nM in data set [2] and 1200 nM in data set [3]. In addition, the CC50 in data set [1] is over 100000 nM.

For `CC(C)C[C@H](NC(=O)OC1CN(C(=O)OC(C)(C)C)C1)C(=O)N[C@H](C=O)C[C@H]1CCNC1=O`, the IC50 in data set [2] was found to be 2500 nM; in data set [3], 1650 nM. This compound also registered a CC50 in data set [1] of over 100000 nM.

The compound `CC(C)C[C@H](NC(=O)OCC1CN(C(=O)OC(C)(C)C)C1)C(=O)N[C@H](C=O)C[C@H]1CCNC1=O` yielded an EC50 with SARS-CoV-2 [4] of 380 nM. Further, the outcome with SARS-CoV-2 [5] was Active. Also, the IC50 in data set [2] was 410 nM; in data set [3], 490 nM. In data set [1], this compound yielded a CC50 of over 100000 nM.

In the data set on SARS-CoV-2 [4], `CC(C)C[C@H](NC(=O)OC1CC2(CCN(C(=O)OC(C)(C)C)CC2)C1)C(=O)N[C@@H](C[C@H]1CCNC1=O)C(=O)C(O)S(=O)(=O)O` (stereo partly specified) showed an EC50 of 80 nM. Moreover, the result with SARS-CoV-2 [5] was Active. Moreover, the selectivity ratio in data set [6] was determined as 1250. Also, the CC50 in data set [1] is over 100000 nM.

For `CC(C)C[C@H](NC(=O)OC1CC2(C1)CN(S(C)(=O)=O)C2)C(=O)N[C@H](C=O)C[C@H]1CCNC1=O`, the IC50 was found to be 680 nM in data set [2] and 220 nM in data set [3]. In data set [1], this compound came in with a CC50 of over 100000 nM.

For `CC(C)C[C@H](NC(=O)OCC1CN(C(=O)C2CC3CCC2C3)C1)C(=O)N[C@H](C=O)C[C@H]1CCNC1=O` (stereo partly specified), the IC50 stood at 520 nM in data set [2] and 190 nM in data set [3]. The CC50 in data set [1] was over 100000 nM.

Turning to `CC(C)C[C@H](NC(=O)OC1CC2(CCN(C#N)CC2)C1)C(=O)N[C@@H](C[C@H]1CCNC1=O)C(=O)C(O)S(=O)(=O)O` (stereo partly specified), the CC50 in data set [1] is over 100000 nM.

As for `CC(C)C[C@H](NC(=O)OC1CC2(CCN(C#N)CC2)C1)C(=O)N[C@H](C=O)C[C@H]1CCNC1=O`, the results for the IC50 in data set [2] and in data set [3] were 320 nM and 560 nM, respectively. In data set [1], this compound came in with a CC50 of over 100000 nM.

On to `CC(C)C[C@H](NC(=O)OC1CC2(CCN(C(=O)OC(C)(C)C)C2)C1)C(=O)N[C@H](C=O)C[C@H]1CCNC1=O` (stereo partly specified), for which the CC50 in data set [1] is over 100000 nM. In data set [3], this compound yielded an IC50 of 700 nM.

With `CC(C)C[C@H](NC(=O)OC1CC2(C1)CN(C(=O)C(C)C)C2)C(=O)N[C@@H](C[C@H]1CCNC1=O)C(=O)C(O)S(=O)(=O)O` (stereo partly specified), the CC50 in data set [1] is over 100000 nM.

As to `CC(C)C[C@H](NC(=O)OC1CC2(C1)CN(C(=O)OC(C)(C)C)C2)C(=O)N[C@H](C=O)C[C@H]1CCNC1=O`, the values for the IC50 in data set [2] and in data set [3] were 3300 nM and 1500 nM, respectively. Moreover, in data set [1], the CC50 is over 100000 nM.

The compound `CC(C)C[C@H](NC(=O)OC1CC2(CCN(C(=O)Cc3ccccc3)CC2)C1)C(=O)N[C@@H](C[C@H]1CCNC1=O)C(=O)C(O)S(=O)(=O)O` (stereo partly specified) gave a CC50 in data set [1] of over 100000 nM.

Turning to `CC(C)C[C@H](NC(=O)OC1CC2(CCN(C(=O)Cc3ccccc3)CC2)C1)C(=O)N[C@H](C=O)C[C@H]1CCNC1=O`, the figures for the IC50 in data set [2] and in data set [3] were 350 nM and 700 nM, respectively. In data set [1], this compound yielded a CC50 of over 100000 nM.

As to `CC(C)C[C@H](NC(=O)OCC1CN(C(=O)Cc2ccccc2)C1)C(=O)N[C@H](C=O)C[C@H]1CCNC1=O`, the IC50 in data set [2] came to 830 nM; in data set [3], 280 nM. This compound also had a CC50 in data set [1] of over 100000 nM.

`CC(C)C[C@H](NC(=O)OC1CC2(CCN(S(C)(=O)=O)CC2)C1)C(=O)N[C@@H](C[C@H]1CCNC1=O)C(=O)C(O)S(=O)(=O)O` (stereo partly specified): the CC50 in data set [1] is over 100000 nM.

`CC(C)C[C@H](NC(=O)OC1(C)CN(C(=O)OC(C)(C)C)C1)C(=O)N[C@H](C=O)C[C@H]1CCNC1=O`: the IC50 in data set [2] was found to be 3650 nM; in data set [3] it was 3450 nM. In addition, the CC50 in data set [1] is over 100000 nM.

For `CC(C)C[C@H](NC(=O)OC1CC2(CCN(S(C)(=O)=O)CC2)C1)C(=O)N[C@H](C=O)C[C@H]1CCNC1=O`, the figures for the IC50 in data set [2] and in data set [3] were 240 nM and 370 nM, respectively. The CC50 in data set [1] was over 100000 nM.

With `CC(C)C[C@H](NC(=O)OCC1CN(S(C)(=O)=O)C1)C(=O)N[C@H](C=O)C[C@H]1CCNC1=O`, the IC50 in data set [2] stood at 4950 nM; in data set [3], 1400 nM. The compound further showed a CC50 in data set [1] of over 100000 nM.

On to `CC(C)C[C@H](NC(=O)OC1CC2(CCN(C(=O)OC(C)(C)C)C2)C1)C(=O)N[C@@H](C[C@H]1CCNC1=O)C(=O)C(O)S(=O)(=O)O` (stereo partly specified), for which the CC50 in data set [1] is over 100000 nM.

For `CC(C)C[C@H](NC(=O)OCC1CN(C(=O)OC(C)(C)C)C1)C(=O)N[C@@H](C[C@H]1CCNC1=O)C(=O)C(O)S(=O)(=O)O` (stereo partly specified), in the data set on SARS-CoV-2 [4], a half-maximal effect (EC50) was put at 430 nM. Moreover, the outcome in the data set with SARS-CoV-2 [5] was Active. The same compound gave a CC50 in data set [1] of over 100000 nM.

For the compound `CC(C)C[C@H](NC(=O)OC1CC2(C1)CN(C(=O)OC(C)(C)C)C2)C(=O)N[C@@H](C[C@H]1CCNC1=O)C(=O)C(O)S(=O)(=O)O` (stereo partly specified), the CC50 in data set [1] is over 100000 nM.
